In ChEMBL document CHEMBL4152382, “Discovery of Tarantula Venom-Derived NaV1.7-Inhibitory JzTx-V Peptide 5-Br-Trp24 Analogue AM-6120 with Systemic Block of Histamine-Induced Pruritis” (J Med Chem, 2018):
The source made the active and inactive calls. The rule behind the calls is not given here.

Tests used:
[1] = test system: Mus musculus; test: In vivo inhibition of Nav1.7 in C57/BL6 mouse model of histamine-induced pruritis assessed as reduction in scratching bouts at 10 mg/kg, […] dosed 2 hrs before histamine challenge and measured for 15 mins relative to control; format: functional
[2] = Inhibition of TTX-resistant sodium channel-mediated currents in C57/BL6 mouse DRG neurons by whole cell manual patch clamp assay; conditions: C57/BL6, DRG neuron
[3] = target: Sodium channel protein type 9 subunit alpha (Homo sapiens, UniProt Q15858); test: Inhibition of human Nav1.7 expressed in HEK293 cells at holding potential of -125 mV […] by patchxpress-based electrophysiology assay; format: cell-based
[4] = target: Sodium channel protein type 4 subunit alpha (Homo sapiens, UniProt P35499); test: Inhibition of human Nav1.4 expressed in HEK293 cells at holding potential of -125 mV […] by patchxpress-based electrophysiology assay; format: cell-based
[5] = target: Sodium channel protein type 8 subunit alpha (Homo sapiens, UniProt Q9UQD0); test: Inhibition of human Nav1.6 expressed in HEK293 cells at holding potential of -125 mV […] by patchxpress-based electrophysiology assay; format: cell-based
[6] = target: Sodium channel protein type 5 subunit alpha (Homo sapiens, UniProt Q14524); test: Inhibition of human Nav1.5 expressed in HEK293 cells at holding potential of […] after 10 mins by patchxpress-based electrophysiology assay; format: cell-based
[7] = target: Sodium channel protein type 10 subunit alpha (Homo sapiens, UniProt Q9Y5Y9); test: Inhibition of human Nav1.8 expressed in HEK293 cells after 10 mins by patchxpress-based electrophysiology; format: cell-based
Sequence of Sodium channel protein type 10 subunit alpha (Q9Y5Y9 whole entry): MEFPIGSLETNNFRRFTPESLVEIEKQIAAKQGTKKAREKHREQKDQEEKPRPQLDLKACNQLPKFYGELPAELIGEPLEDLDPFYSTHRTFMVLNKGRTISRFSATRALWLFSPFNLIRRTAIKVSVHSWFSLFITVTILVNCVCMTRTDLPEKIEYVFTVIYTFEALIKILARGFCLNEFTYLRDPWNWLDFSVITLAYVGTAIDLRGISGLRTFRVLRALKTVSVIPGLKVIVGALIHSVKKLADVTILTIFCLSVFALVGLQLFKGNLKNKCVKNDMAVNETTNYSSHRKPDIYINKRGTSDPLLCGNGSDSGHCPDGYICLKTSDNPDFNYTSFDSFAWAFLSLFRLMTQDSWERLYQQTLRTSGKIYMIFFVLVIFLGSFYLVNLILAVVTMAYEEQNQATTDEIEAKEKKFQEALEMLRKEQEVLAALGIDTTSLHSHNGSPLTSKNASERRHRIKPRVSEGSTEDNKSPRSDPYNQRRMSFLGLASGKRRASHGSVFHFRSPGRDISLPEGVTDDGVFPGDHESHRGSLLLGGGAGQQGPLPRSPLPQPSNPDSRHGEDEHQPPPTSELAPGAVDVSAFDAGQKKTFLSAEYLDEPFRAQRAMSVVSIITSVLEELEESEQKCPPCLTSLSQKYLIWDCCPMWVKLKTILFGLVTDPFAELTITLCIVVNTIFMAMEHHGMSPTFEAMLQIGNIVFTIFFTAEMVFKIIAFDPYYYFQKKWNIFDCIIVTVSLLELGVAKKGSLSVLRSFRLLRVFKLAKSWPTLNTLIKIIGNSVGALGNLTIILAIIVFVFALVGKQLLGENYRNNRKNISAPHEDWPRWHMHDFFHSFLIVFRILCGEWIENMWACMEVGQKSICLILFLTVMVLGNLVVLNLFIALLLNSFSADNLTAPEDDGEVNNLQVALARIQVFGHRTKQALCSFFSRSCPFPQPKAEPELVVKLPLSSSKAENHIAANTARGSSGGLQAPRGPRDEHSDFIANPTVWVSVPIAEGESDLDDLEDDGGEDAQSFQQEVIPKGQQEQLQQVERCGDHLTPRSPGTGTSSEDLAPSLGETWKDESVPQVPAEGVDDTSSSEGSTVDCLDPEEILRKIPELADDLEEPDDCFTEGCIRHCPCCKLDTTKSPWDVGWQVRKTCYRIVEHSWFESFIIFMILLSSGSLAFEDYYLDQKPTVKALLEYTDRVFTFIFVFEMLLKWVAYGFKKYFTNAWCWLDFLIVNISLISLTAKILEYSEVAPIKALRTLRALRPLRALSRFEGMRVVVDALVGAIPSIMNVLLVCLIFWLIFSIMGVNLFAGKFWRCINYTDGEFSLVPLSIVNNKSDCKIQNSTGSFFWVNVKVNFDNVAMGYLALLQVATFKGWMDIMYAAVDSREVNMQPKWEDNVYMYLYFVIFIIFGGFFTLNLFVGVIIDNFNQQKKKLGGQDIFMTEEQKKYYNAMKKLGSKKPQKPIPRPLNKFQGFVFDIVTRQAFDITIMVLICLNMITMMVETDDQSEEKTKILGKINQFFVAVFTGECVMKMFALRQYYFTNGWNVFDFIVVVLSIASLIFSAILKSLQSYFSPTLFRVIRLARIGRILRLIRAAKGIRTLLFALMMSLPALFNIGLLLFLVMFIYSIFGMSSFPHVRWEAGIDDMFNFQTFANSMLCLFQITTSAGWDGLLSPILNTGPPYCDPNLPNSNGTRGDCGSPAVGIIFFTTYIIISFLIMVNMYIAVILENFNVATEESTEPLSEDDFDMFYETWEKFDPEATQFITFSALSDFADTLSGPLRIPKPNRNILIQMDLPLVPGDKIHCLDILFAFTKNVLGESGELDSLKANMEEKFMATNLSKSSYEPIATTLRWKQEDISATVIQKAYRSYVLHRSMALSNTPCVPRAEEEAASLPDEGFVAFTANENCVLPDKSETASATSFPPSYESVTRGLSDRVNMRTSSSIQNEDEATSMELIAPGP

[8] = target: T1, Sodium channel protein type 9 subunit alpha (Mus musculus, UniProt Q62205); test: Inhibition of mouse Nav1.7 expressed in HEK293 cells after 10 mins by patchxpress-based electrophysiology; format: cell-based
T1 sequence (Q62205 whole entry): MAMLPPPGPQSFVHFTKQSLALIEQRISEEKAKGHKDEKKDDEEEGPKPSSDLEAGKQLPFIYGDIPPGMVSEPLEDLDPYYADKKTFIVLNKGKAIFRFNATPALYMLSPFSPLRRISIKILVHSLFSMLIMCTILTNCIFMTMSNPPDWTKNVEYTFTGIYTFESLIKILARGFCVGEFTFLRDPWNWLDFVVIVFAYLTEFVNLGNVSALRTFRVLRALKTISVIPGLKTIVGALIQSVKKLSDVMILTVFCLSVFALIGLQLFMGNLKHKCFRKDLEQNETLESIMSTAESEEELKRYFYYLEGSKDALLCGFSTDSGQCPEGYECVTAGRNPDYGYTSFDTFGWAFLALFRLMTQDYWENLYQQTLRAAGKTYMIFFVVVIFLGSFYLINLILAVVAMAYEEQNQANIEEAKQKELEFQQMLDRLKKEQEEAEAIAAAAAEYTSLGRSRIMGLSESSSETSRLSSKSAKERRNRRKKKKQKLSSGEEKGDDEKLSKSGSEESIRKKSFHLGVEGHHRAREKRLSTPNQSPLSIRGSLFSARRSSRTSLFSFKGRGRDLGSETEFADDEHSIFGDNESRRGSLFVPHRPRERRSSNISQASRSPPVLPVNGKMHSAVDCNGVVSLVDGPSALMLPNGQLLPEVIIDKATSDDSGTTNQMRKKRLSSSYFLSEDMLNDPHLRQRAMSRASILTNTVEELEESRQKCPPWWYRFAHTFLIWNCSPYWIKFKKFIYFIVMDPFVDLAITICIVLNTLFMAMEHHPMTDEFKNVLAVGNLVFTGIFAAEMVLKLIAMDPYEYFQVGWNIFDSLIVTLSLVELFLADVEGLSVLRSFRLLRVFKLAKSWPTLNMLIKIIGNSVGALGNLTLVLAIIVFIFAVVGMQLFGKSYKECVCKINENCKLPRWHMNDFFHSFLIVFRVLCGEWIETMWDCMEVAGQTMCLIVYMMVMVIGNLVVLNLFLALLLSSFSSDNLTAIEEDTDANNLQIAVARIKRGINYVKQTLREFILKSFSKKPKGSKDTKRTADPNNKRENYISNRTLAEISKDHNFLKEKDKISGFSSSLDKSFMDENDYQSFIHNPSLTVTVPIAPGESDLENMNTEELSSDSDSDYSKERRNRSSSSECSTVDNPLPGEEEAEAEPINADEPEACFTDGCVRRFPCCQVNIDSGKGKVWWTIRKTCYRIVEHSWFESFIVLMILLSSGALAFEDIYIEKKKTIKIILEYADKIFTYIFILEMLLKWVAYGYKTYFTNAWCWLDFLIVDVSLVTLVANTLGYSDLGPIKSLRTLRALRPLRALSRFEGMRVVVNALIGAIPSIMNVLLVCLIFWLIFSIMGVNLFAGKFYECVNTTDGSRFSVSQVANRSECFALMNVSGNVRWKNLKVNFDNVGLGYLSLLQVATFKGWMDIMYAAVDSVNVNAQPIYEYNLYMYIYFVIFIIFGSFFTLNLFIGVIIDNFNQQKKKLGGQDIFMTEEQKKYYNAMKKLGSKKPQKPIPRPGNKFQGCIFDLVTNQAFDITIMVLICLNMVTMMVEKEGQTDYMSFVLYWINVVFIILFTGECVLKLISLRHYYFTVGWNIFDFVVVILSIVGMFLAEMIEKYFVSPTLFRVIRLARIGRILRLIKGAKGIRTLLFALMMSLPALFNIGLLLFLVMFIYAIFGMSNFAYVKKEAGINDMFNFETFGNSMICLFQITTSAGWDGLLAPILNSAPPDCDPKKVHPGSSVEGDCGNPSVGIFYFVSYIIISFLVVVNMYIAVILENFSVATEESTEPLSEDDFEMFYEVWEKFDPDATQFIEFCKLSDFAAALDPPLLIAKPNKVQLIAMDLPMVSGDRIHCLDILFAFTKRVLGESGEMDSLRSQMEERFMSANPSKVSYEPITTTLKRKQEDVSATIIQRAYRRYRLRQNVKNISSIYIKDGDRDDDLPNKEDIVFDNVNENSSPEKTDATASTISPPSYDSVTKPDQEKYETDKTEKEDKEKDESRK

[9] = target: T1, Sodium channel protein type 9 subunit alpha; test: Inhibition of Nav1.7 in C57/BL6 mouse DRG neurons assessed as reduction in TTX sensitive sodium channel-mediated currents by whole cell manual patch clamp assay
[10] = AUCt in C57/BL6 mouse at 2 mg/kg, sc by LC-MS/MS analysis; format: ADME, organism-based; conditions: in vivo
Method in brief: (§1)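 Male C57Bl/6 mice, n = 3 per time point, given a single 2 mg/kg subcutaneous dose. Plasma levels were quantified by LC-MS/MS over time, and pharmacokinetic parameters were derived from the plasma profiles. Data are reported as mean ± SEM for each time point.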

[11] = Apparent […] clearance in C57/BL6 mouse at 2 mg/kg, sc by LC-MS/MS analysis; format: ADME, organism-based; conditions: in vivo; method in brief: as §1
[12] = Cmax in C57/BL6 mouse at 2 mg/kg, sc by LC-MS/MS analysis; format: ADME, organism-based; parameters: dose 2 mg/kg, route subcutaneous; conditions: in vivo; method in brief: as §1
[13] = MRT in C57/BL6 mouse at 2 mg/kg, sc by LC-MS/MS analysis; format: ADME, organism-based; conditions: in vivo; method in brief: as §1
[14] = Half life in C57/BL6 mouse at 2 mg/kg, sc by LC-MS/MS analysis; format: ADME, organism-based; conditions: in vivo; method in brief: as §1
[15] = Tmax in C57/BL6 mouse at 2 mg/kg, sc by LC-MS/MS analysis; format: ADME, organism-based; conditions: in vivo; method in brief: as §1
[16] = test system: Mus musculus; test: Volume of distribution at steady state in C57/BL6 mouse at 2 mg/kg, sc by LC-MS/MS analysis; format: ADME, organism-based; conditions: in vivo; method in brief: as §1
[17] = Plasma concentration in C57/BL6 mouse at 2 mg/kg, sc after 30 mins by LC-MS/MS analysis; format: ADME, organism-based; conditions: in vivo, 0.5 h; method in brief: as §1
[18] = test system: Mus musculus; test: In vivo inhibition of Nav1.7 in C57/BL6 mouse model of histamine-induced pruritis assessed as reduction in scratching bouts at 0.5 mg/kg, sc dosed 2 hrs before histamine challenge and measured for 15 mins relative to control; format: functional
Method in brief: (§2)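 Male C57Bl/6 mice aged 8–10 weeks; nape shaved under 3% isoflurane the day before, with 15 min chamber acclimation. Peptide given sc 2 h before intradermal histamine dichloride (8.15 mM, 100 μL); vehicle was PBS with 1% MSA. Scratch bouts video-recorded for 15 min, blinded scoring; n = 8–10 per group; one-way ANOVA with Dunnett's test versus vehicle.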

[19] = test system: Mus musculus; test: In vivo inhibition of Nav1.7 in C57/BL6 mouse model of histamine-induced pruritis assessed as reduction in scratching bouts at 1 mg/kg, sc dosed 2 hrs before histamine challenge and measured for 15 mins relative to control; format: functional; method in brief: as §2
[20] = test system: Mus musculus; test: In vivo inhibition of Nav1.7 in C57/BL6 mouse model of histamine-induced pruritis assessed as reduction in scratching bouts at 2 mg/kg, sc dosed 2 hrs before histamine challenge and measured for 15 mins relative to control; format: functional; method in brief: as §2
[21] = Plasma concentration in C57/BL6 mouse model of histamine-induced pruritis at 0.5 mg/kg, sc; format: ADME, organism-based; conditions: in vivo
Method in brief: (§3)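 Dosing was 2 h before an intradermal nape injection of histamine (8.15 mM, 100 μL). Scratching was videorecorded for 15 min by blinded experimenters, and peptide plasma concentrations were analysed from the same study.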

[22] = Plasma concentration in C57/BL6 mouse model of histamine-induced pruritis at 1 mg/kg, sc; format: ADME, organism-based; conditions: in vivo; method in brief: as §3
[23] = Plasma concentration in C57/BL6 mouse model of histamine-induced pruritis at 2 mg/kg, sc; format: ADME, organism-based; conditions: in vivo; method in brief: as §3
[24] = Ratio of plasma concentration in C57/BL6 mouse model of histamine-induced pruritis at 0.5 mg/kg, sc to IC50 for Nav1.7 in C57/BL6 mouse DRG neurons by whole cell manual patch clamp assay; format: ADME, organism-based; conditions: in vivo
[25] = Ratio of plasma concentration in C57/BL6 mouse model of histamine-induced pruritis at 1 mg/kg, sc to IC50 for Nav1.7 in C57/BL6 mouse DRG neurons by whole cell manual patch clamp assay; format: ADME, organism-based; conditions: in vivo
[26] = Ratio of plasma concentration in C57/BL6 mouse model of histamine-induced pruritis at 2 mg/kg, sc to IC50 for Nav1.7 in C57/BL6 mouse DRG neurons by whole cell manual patch clamp assay; format: ADME, organism-based; conditions: in vivo
[27] = test system: Mus musculus; test: Toxicity in C57/BL6 mouse assessed as effect on locomotor activity at 2 mg/kg, sc by open field assay; format: organism-based; conditions: in vivo
[28] = test system: Mus musculus; test: Toxicity in C57/BL6 mouse assessed as effect on locomotor activity at 1 mg/kg, sc by open field assay; format: organism-based; conditions: in vivo

| Structure (SMILES) | IC50 [3] [µM] | IC50 [4] [µM] | IC50 [5] [µM] | IC50 [6] [µM] | IC50 [7] [µM] | IC50 [9] [µM] | AUC(0-t) [10] [µM·h] | CL/F [11] [L/h/kg] | Cmax [12] [µM] | MRT [13] [h] | half-life [14] [h] | Tmax [15] [h] | Vdss [16] [L/kg] | Drug uptake [17] | Ratio [25] | other results |
| --- | --- | --- | --- | --- | --- | --- | --- | --- | --- | --- | --- | --- | --- | --- | --- | --- |
| CN(C)CCOC(c1ccccc1)c1ccccc1 [DIPHENHYDRAMINE] |  |  |  |  |  |  |  |  |  |  |  |  |  |  |  | inhibition in vivo at 10 mg/kg [1]: 89.7% |
| C#CC[C@H](NC(=O)[C@@H](N)CCC(=O)O)C(=O)N[C@H]1CSSC[C@@H]2NC(=O)[C@@H]3CSSC[C@@H](C(=O)N[C@@H](CCCNC(=N)N)C(=O)N[C@@H](CCCCN)C(=O)N[C@@H](CCC(=O)O)C(=O)N[C@H](C(N)=O)[C@@H](C)CC)NC(=O)[C@H](Cc4c[nH]c5ccc(Br)cc45)NC(=O)[C@H](CC(C)C)NC(=O)[C@H](CCCCN)NC(=O)[C@H](CSSC[C@H](NC(=O)[C@H]([C@@H](C)O)NC(=O)[C@H](Cc4c[nH]c5ccccc45)NC(=O)[C@H](CCCC)NC(=O)[C@H](Cc4c[nH]c5ccccc45)NC(=O)[C@H](CCCCN)NC(=O)[C@H](CCC(N)=O)NC1=O)C(=O)N[C@@H](CC(=O)O)C(=O)N[C@@H](CO)C(=O)N[C@@H](C)C(=O)N[C@@H](CCCNC(=N)N)C(=O)N[C@@H](C)C(=O)N3)NC(=O)[C@H](CCCNC(=N)N)NC(=O)[C@H](CC(C)C)NC(=O)CNC(=O)[C@H](CCC(=O)O)NC2=O | 0.0008 | 0.104 | 0.104 | 6.64 | > 1 | 0.0051 | 4.5 | 0.12 | 1.48 | 3.7 | 4.95 | 0.5 | 0.444 | Active | 59 | IC50 [2]: > 10 µM; IC50 [8]: 0.0054 µM; inhibition in vivo at 0.5 mg/kg [18]: 7.3%; inhibition in vivo at 1 mg/kg [19]: 22.5%; inhibition in vivo at 2 mg/kg [20]: 88.9%; concentration [21]: 0.122 µM; concentration [22]: 0.3 µM; concentration [23]: 0.535 µM; Ratio [24]: 24; Ratio [26]: 105; Activity [27]: Non-Toxic |
| C#CC[C@H](N)C(=O)N[C@@H](Cc1ccc(O)cc1)C(=O)N[C@H]1CSSC[C@@H]2NC(=O)[C@@H]3CSSC[C@@H](C(=O)N[C@@H](CCCNC(=N)N)C(=O)N[C@@H](CCCCN)C(=O)N[C@@H](CCC(=O)O)C(=O)N[C@H](C(N)=O)[C@@H](C)CC)NC(=O)[C@H](Cc4c[nH]c5ccc(Br)cc45)NC(=O)[C@H](CC(C)C)NC(=O)[C@H](CCCCN)NC(=O)[C@H](CSSC[C@H](NC(=O)[C@H]([C@@H](C)O)NC(=O)[C@H](Cc4c[nH]c5ccccc45)NC(=O)[C@H](CCCC)NC(=O)[C@H](Cc4c[nH]c5ccccc45)NC(=O)[C@H](CCCCN)NC(=O)[C@H](CCC(N)=O)NC1=O)C(=O)N[C@@H](CC(=O)O)C(=O)N[C@@H](CO)C(=O)N[C@@H](CCCCN)C(=O)N[C@@H](CCCNC(=N)N)C(=O)N[C@@H](C)C(=O)N3)NC(=O)[C@H](CCCNC(=N)N)NC(=O)[C@H](CC(C)C)NC(=O)CNC(=O)[C@H](CCC(=O)O)NC2=O | 0.00026 | 0.053 | 0.066 | 0.26 | 0.509 |  | 3.44 | 0.154 | 0.892 | 3.55 | 2.38 | 0.5 | 0.547 | Active |  |  |
| C#CC[C@H](N)C(=O)N[C@@H](Cc1ccc(O)cc1)C(=O)N[C@H]1CSSC[C@@H]2NC(=O)[C@@H]3CSSC[C@@H](C(=O)N[C@@H](CCCNC(=N)N)C(=O)N[C@@H](CCCCN)C(=O)N[C@@H](CCC(=O)O)C(=O)N[C@H](C(N)=O)[C@@H](C)CC)NC(=O)[C@H](Cc4c[nH]c5ccccc45)NC(=O)[C@H](CC(C)C)NC(=O)[C@H](CCCCN)NC(=O)[C@H](CSSC[C@H](NC(=O)[C@H]([C@@H](C)O)NC(=O)[C@H](Cc4c[nH]c5ccccc45)NC(=O)[C@H](CCCC)NC(=O)[C@H](Cc4c[nH]c5ccccc45)NC(=O)[C@H](CCCCN)NC(=O)[C@H](CCC(N)=O)NC1=O)C(=O)N[C@@H](CC(=O)O)C(=O)N[C@@H](CO)C(=O)N[C@@H](CCCCN)C(=O)N[C@@H](CCCNC(=N)N)C(=O)N[C@@H](C)C(=O)N3)NC(=O)[C@H](CCCNC(=N)N)NC(=O)[C@H](CC(C)C)NC(=O)CNC(=O)[C@H](CCC(=O)O)NC2=O | 0.0005 |  |  | 3.07 | > 1 | 0.009 |  |  |  |  |  |  |  |  | 6.5 | Activity [19]: inactive; Activity [28]: Non-Toxic |
